Measured values as given in ChEMBL document CHEMBL1938247, “Synthesis and evaluation of inhibitors of bacterial drug efflux pumps of the major facilitator superfamily” (2011).
Values after ≈ are worked out from the molar mass of the structure shown. Active and inactive are the calls of the source. The rule behind the calls is not given here. Where a SMILES comes first, the peptide text is derived from it. [ ]: non-standard residue; d: D form. The star is where a group is joined. ξ: configuration not given here. ξhPhe = NC(CCc1ccccc1)C(=O)O; βNA = c1ccc2cc(N*)ccc2c1

How the values were obtained:
Streptomyces coelicolor [1] = assay: Potentiation of chloramphenicol-induced antibacterial activity against Streptomyces coelicolor at 25 ug/mL after 48 hrs relative to control; format: functional
Outline: (§1)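 1 μL of a 10⁸ cfu/μL spore stock patched per plate; incubated at 30 °C. Strains: wild-type S. coelicolor, or PCR-targeted null mutants lacking cmlR1, cmlR2 or both. Reference efflux inhibitor MC-207,110 (Phe-Arg-β-naphthylamide) tested at the same 25 μg/mL.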

Streptomyces coelicolor [2] = assay: Antibacterial activity against Streptomyces coelicolor at 25 ug/mL after 48 hrs; format: functional, organism-based
Outline: (§2)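 Strains: wild-type S. coelicolor, or PCR-targeted null mutants lacking cmlR1, cmlR2 or both. Inhibitors HPLC-purified before testing; inhibitor alone at 25 μg/mL also checked for intrinsic toxicity.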

Streptomyces coelicolor [3] = assay: Antibacterial activity against Streptomyces coelicolor after 48 hrs; format: functional
Streptomyces coelicolor [4] = assay: Antibacterial activity against cmlR2-deficient Streptomyces coelicolor at 25 ug/mL after 48 hrs; format: functional, organism-based; outline: as §2
Streptomyces coelicolor [5] = assay: Antibacterial activity against cmlR1 and cmlR2-deficient Streptomyces coelicolor at 25 ug/mL after 48 hrs; format: functional, organism-based; outline: as §2
Streptomyces coelicolor [6] = assay: Potentiation of chloramphenicol-induced antibacterial activity against cmlR1-deficient Streptomyces coelicolor at 25 ug/mL after 48 hrs relative to control; format: functional; outline: as §1
Streptomyces coelicolor [7] = assay: Potentiation of chloramphenicol-induced antibacterial activity against Streptomyces coelicolor at 25 ug/mL after 48 hrs relative to MC-207,110; format: functional; outline: as §1
Streptomyces coelicolor [8] = assay: Potentiation of chloramphenicol-induced antibacterial activity against cmlR2-deficient Streptomyces coelicolor at 25 ug/mL after 48 hrs relative to control; format: functional; outline: as §1
Streptomyces coelicolor [9] = assay: Inhibition of cmlR2 overexpressed in Streptomyces coelicolor assessed as potentiation of chloramphenicol-induced antibacterial activity measuring reduction in MIC of chloramphenicol at 25 ug/mL after 48 hrs relative to control
Outline: (§3)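 The cmlR1/cmlR2 double-null S. coelicolor strain was engineered to over-express cmlR1 or cmlR2 from a strong constitutive promoter. Spores (1 μL of a 10⁸ cfu/μL stock) were patched on Difco nutrient agar with 25 μg/mL inhibitor and varying chloramphenicol, then incubated at 30 °C. The chloramphenicol MIC (μg/mL) was read, and fold-potentiation was taken relative to the MIC without inhibitor.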

Streptomyces coelicolor [10] = assay: Antibacterial activity against cmlR1-deficient Streptomyces coelicolor at 25 ug/mL after 48 hrs; format: functional, organism-based; outline: as §2
Streptomyces coelicolor [11] = assay: Potentiation of chloramphenicol-induced antibacterial activity against cmlR1 and cmlR2-deficient Streptomyces coelicolor at 25 ug/mL after 48 hrs relative to control; format: functional; outline: as §1
Streptomyces coelicolor [12] = assay: Antibacterial activity against Streptomyces coelicolor overexpressing cmlR2 at 25 ug/mL after 48 hrs; format: functional, organism-based
Outline: (§4)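 Host strains were the cmlR1/cmlR2 double-null S. coelicolor carrying cmlR1 or cmlR2 under a strong constitutive promoter, selected for hygromycin resistance. Growth was checked on Difco nutrient agar containing 25 μg/mL test compound alone, with plates kept at 30 °C.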

Streptomyces coelicolor [13] = assay: Antibacterial activity against Streptomyces coelicolor overexpressing cmlR1 at 25 ug/mL after 48 hrs; format: functional, organism-based; outline: as §4
Streptomyces coelicolor [14] = assay: Inhibition of cmlR1 overexpressed in Streptomyces coelicolor assessed as potentiation of chloramphenicol-induced antibacterial activity measuring reduction in MIC of chloramphenicol at 25 ug/mL after 48 hrs relative to control; outline: as §3

SMILES | Activity (Streptomyces coelicolor [1]) | Activity (Streptomyces coelicolor [2]) | MIC (Streptomyces coelicolor [3]) | further results
NCCC[C@@H](N)C(=O)NC(C(=O)Nc1ccc2ccccc2c1)c1ccccc1 (stereo partly drawn) | Active | inactive |  | 
NCCC[C@@H](N)C(=O)NC(CCc1ccccc1)C(=O)Nc1ccc2ccccc2c1 (mixture of isomers) |  | inactive | 10 µg/mL | fold change (FC) (Streptomyces coelicolor [1]): 6.5
NCCC[C@H](N)C(=O)NC(CCc1ccccc1)C(=O)Nc1cnc2ccccc2c1 (mixture of isomers) |  | inactive | > 40 µg/mL | 
NCCC[C@@H](N)C(=O)OC(CCc1ccccc1)C(=O)Nc1ccc2ccccc2c1 (stereo partly drawn) |  | inactive |  | 
NCCCCC(=O)NC(CCc1ccccc1)C(=O)Nc1ccc2ccccc2c1 (stereo not drawn) | Active | inactive |  | 
NCCC[C@@H](N)C(=O)NC(CCc1ccccc1)C(=O)NCc1ccccc1 (stereo partly drawn) | Active | inactive |  | 
CC(C)(C)NC(=O)C(CCc1ccccc1)NC(=O)[C@H](N)CCCN (stereo partly drawn) | inactive | inactive |  | 
NCCC[C@H](N)C(=O)N[C@@H](CCc1ccccc1)C(=O)Nc1ccc2ccccc2c1 |  | inactive | 11 µg/mL (≈ 26.3 µM) | fold change (FC) (Streptomyces coelicolor [1]): 5.9
NCC(=O)NC(CCc1ccccc1)C(=O)Nc1ccc2ccccc2c1 (stereo not drawn) (H-Gly-[ξhPhe]-βNA) | Active | inactive |  | 
CCCCNC(=O)C(CCc1ccccc1)NC(=O)[C@H](N)CCCN (stereo partly drawn) | inactive | inactive |  | 
NCCC[C@@H](N)C(=O)NC(CCc1ccccc1)C(=O)Nc1cnc2ccccc2c1 (mixture of isomers) |  | inactive | > 40 µg/mL | 
COc1ccc(C(NC(=O)[C@H](N)CCCN)C(=O)Nc2ccc3ccccc3c2)cc1 (stereo partly drawn) | Active | inactive |  | 
NCCC(=O)NC(CCc1ccccc1)C(=O)Nc1ccc2ccccc2c1 (stereo not drawn) | Active | inactive |  | 
N=C(N)NCCC[C@H](NC(=O)[C@@H](N)Cc1ccccc1)C(=O)Nc1ccc2ccccc2c1 [PABETAN] (H-Phe-Arg-βNA) |  | inactive | 25 µg/mL (≈ 56 µM) | fold change (FC) (Streptomyces coelicolor [1]): 2.6
NCCCCCC(=O)NC(CCc1ccccc1)C(=O)Nc1ccc2ccccc2c1 (stereo not drawn) | Active | inactive |  | 
CN(C(=O)[C@H](N)CCCN)C(CCc1ccccc1)C(=O)Nc1ccc2ccccc2c1 (stereo partly drawn) | Active | inactive |  | 
NCCC[C@H](N)C(=O)NC(CCc1ccccc1)C(=O)Nc1ccc2ccccc2c1 (mixture of isomers) |  | inactive | 10 µg/mL | fold change (FC) (Streptomyces coelicolor [1]): 6.5
CC(C)C(NC(=O)[C@H](N)CCCN)C(=O)Nc1ccc2ccccc2c1 (stereo partly drawn) | Active | inactive |  | 
NCCC[C@@H](N)C(=O)NC(C(=O)Nc1ccc2ccccc2c1)c1ccco1 (stereo partly drawn) |  | inactive |  | 
NCCC[C@@H](N)C(=O)NC(CCc1ccccc1)C(=O)NC1CCCCC1 (stereo partly drawn) | inactive | inactive |  | 
NCCC[C@@H](N)C(=O)NC(C(=O)Nc1ccc2ccccc2c1)c1ccc([N+](=O)[O-])cc1 (stereo partly drawn) | Active | inactive |  | 
NCCC[C@H](N)C(=O)N[C@H](CCc1ccccc1)C(=O)Nc1ccc2ccccc2c1 |  | inactive | 9 µg/mL (≈ 21.5 µM) | Activity (Streptomyces coelicolor [4]): inactive; Activity (Streptomyces coelicolor [5]): inactive; fold change (FC) (Streptomyces coelicolor [1]): 7.2; fold change (FC) (Streptomyces coelicolor [6]): 3.3; fold change (FC) (Streptomyces coelicolor [7]): 3; fold change (FC) (Streptomyces coelicolor [8]): 2.4; fold change (FC) (Streptomyces coelicolor [9]): 7.3; Activity (Streptomyces coelicolor [10]): inactive; fold change (FC) (Streptomyces coelicolor [11]): 1.8; Activity (Streptomyces coelicolor [12]): inactive; Activity (Streptomyces coelicolor [13]): inactive; fold change (FC) (Streptomyces coelicolor [14]): 3.5
